From ChEMBL document CHEMBL1123374, “Comparative pharmacology in the rat of ketamine and its two principal metabolites, norketamine and (Z)-6-hydroxynorketamine” (J Med Chem, 1986)

Assays:
[1] = tested on: Rattus norvegicus; experiment: Compound was administered to male Sprague-Dawley rats (250-300 g) by intravenous (iv) bolus injection at a dose of 40 mg/kg; format: functional
Outline: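 Male Sprague-Dawley rats (250-300 g) with right jugular vein catheter, 48 h recovery; 40 mg/kg iv bolus as free base in propylene glycol/ethanol/water (40/10/50) or HCl salt in 0.9% saline; controls given vehicle. Anesthesia duration by loss of righting reflex; locomotor activity by stabilimeter, excitation ended at <2 events per 3 min; mean ± SEM, n = 4.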

[2] = Partition coefficient was expressed as the ratio of the equilibrium concentration in benzene solvent to that in an equal volume of pH 7.4 aqueous buffer; format: ADME
Outline: (§1)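 Compound at 100 µg/mL in organic solvent shaken with equal volume 0.1 M sodium phosphate buffer pH 7.4, 30 min, ambient temperature; phases separated by centrifugation, each quantified by GC against internal standard; coefficient = organic/aqueous concentration ratio; triplicate per solvent, mean ± SEM.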

[3] = Partition coefficient was expressed as the ratio of the equilibrium concentration in chloroform solvent to that in an equal volume of pH 7.4 aqueous buffer; format: ADME; outline: as §1
[4] = Partition coefficient was expressed as the ratio of the equilibrium concentration in n-heptane solvent to that in an equal volume of pH 7.4 aqueous buffer; format: ADME; outline: as §1

Row | Structure (SMILES) | Duration of anesthesia [1] [min] | Duration of increase in SLA [1] [min] | Partition coefficient [2] | Partition coefficient [3] | Partition coefficient [4]
1 | NC1(c2ccccc2Cl)CCC[C@@H](O)C1=O (stereo not given in full) | 0 | 0 | 1.44 | 19.4 | 0.00963
2 | NC1(c2ccccc2Cl)CCCCC1=O (stereo not given) [NORKETAMINE] | 3.24 | 7.15 | 52.6 | 296 | 1.86
3 | CNC1(c2ccccc2Cl)CCCCC1=O (stereo not given) [KETAMINE] | 7.11 | 24.65 | 98.6 | 299 | 6.36
